Activity calls are given as the source filed them. The rule behind the calls is not given here.
Experiments:
[1] = tested on: Hepatitis C virus; assay: Antiviral activity against HCV 1b infected in human HuH7 cells assessed as effect on cell viability upto 5 weeks; type: functional, organism-based; settings: Hepacivirus hominis; genotype 1b; Huh-7
[2] = tested on: West Nile virus; assay: Antiviral activity against West Nile virus NY99/1 infected in green monkey Vero cells inhibition of virus-induced cytopathic effect at 10 to 100 uM; type: functional, organism-based
Outline: (§1)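 Cytopathic effect inhibition assay: BVDV-NADL in MDCK cells; WNV-NY99/1 in Vero cells. Highest concentration tested 10 to 100 μM.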

[3] = tested on: Bovine viral diarrhea virus 1; assay: Antiviral activity against Bovine viral diarrhea virus 1 NADL infected in […] cells inhibition of virus-induced cytopathic effect at 10 to 100 uM; type: functional, organism-based; outline: as §1
[4] = tested on: Yellow fever virus; assay: Antiviral activity against Yellow fever virus 17D infected in green monkey veroE6 cells inhibition of virus-induced cytopathic effect at 10 to 100 uM; type: functional, organism-based; settings: Vero
Outline: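 Virus-induced cytopathic effect inhibition assay in VeroE6 cells with YFV-17D, with a known positive control in each run; tested up to a top concentration in the 10–100 µM range.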

[5] = tested on: Human immunodeficiency virus 1; assay: Antiviral activity against Human immunodeficiency virus 1 3b infected in human MT4 cells at 10 to 100 uM; type: functional, organism-based
Outline: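 HIV-1 IIIB in MT-4 cells, enhanced green fluorescent protein-based read-out. Highest concentration tested 10 to 100 μM.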

[6] = tested on: Hepatitis B virus; assay: Antiviral activity against Hepatitis B virus infected in human HepG2.2.15 cells at 10 to 100 uM by quantitative PCR; type: functional, organism-based; settings: HepG2 2.2.15
Outline: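 HBV replication in HepG2.2.15 cells, measured by quantitative PCR. Highest concentration tested 10 to 100 μM.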

[7] = tested on: Respiratory syncytial virus; assay: Antiviral activity against Respiratory syncytial virus infected in human HeLa cells at 10 to 100 uM; type: functional, organism-based
Outline: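 RSV (LO strain) in HeLa/M cells, tetrazolium-based colorimetric read-out. Highest concentration tested 10 to 100 μM.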

[8] = tested on: Hepatitis C virus; assay: Antiviral activity against HCV 1b infected in human HuH7 cells assessed as log reduction in viral RNA level at 5 nM after 9 days by qRT-PCR; type: functional, organism-based; settings: Hepacivirus hominis, genotype 1b, Huh-7
Outline: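 Nine-day assay: replicon cells at 500 cells/well without G418, compound alone or with IFN-α. Medium with compounds refreshed every 3 days; cells harvested on days 3, 6 and 9 at 37°C, 5% CO2. HCV RNA measured by qRT-PCR and normalized to RPL13A.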

[9] = tested on: Hepatitis C virus; assay: Antiviral activity against Hepatitis C virus in presence of 1 mg/ml alpha-1 acid glycoprotein
[10] = tested on: Hepatitis C virus; assay: Antiviral activity against Hepatitis C virus in presence of 40 mg/ml human serum albumin
[11] = tested on: Hepatitis C virus; assay: Antiviral activity against Hepatitis C virus in presence of 1 mg/ml alpha-1 acid glycoprotein and 40 mg/ml human serum albumin
[12] = tested on: Hepatitis C virus; assay: Antiviral activity against Hepatitis C virus in presence of 40% human serum
[13] = tested on: Plasma; assay: Initial plasma concentration in Sprague-Dawley rat at 4 mg/kg, iv; type: ADME, organism-based; design: dose 4 mg/kg, route intravenous; settings: in vivo
Outline: (§2)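 Male SPF Sprague-Dawley rats (200–300 g), n=3. Single slow i.v. tail-vein bolus at 4 mg/kg (2 ml/kg) in 20% hydroxypropyl-β-cyclodextrin, pH 8.0. Plasma sampled 7 min to 31 h, measured by LC-MS/MS (LLOQ 1 ng/ml). Noncompartmental analysis.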

[14] = Cmax in Sprague-Dawley rat plasma at 40 mg/kg, po upto 31 hrs by liquid chromatography-tandem mass spectrometry; type: ADME, organism-based; design: dose 40 mg/kg, route oral
Outline: (§3)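 Male SPF Sprague-Dawley rats (200–300 g), three per group. Oral gavage at 40 mg/kg (2 ml/kg) in TPGS–PEG400 solution. Plasma sampled 0.5–31 h, measured by LC-MS/MS (LLOQ 1 ng/ml). Noncompartmental analysis.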

[15] = Tmax in Sprague-Dawley rat plasma at 40 mg/kg, po upto 31 hrs; type: ADME, organism-based; design: dose 40 mg/kg, route oral; outline: as §3
[16] = Half life (8 to 24 hrs) in Sprague-Dawley rat plasma at 40 mg/kg, po; type: ADME, organism-based; design: dose 40 mg/kg, route oral; outline: as §3
[17] = AUC (0 to 24 hrs) in Sprague-Dawley rat at 40 mg/kg, po; type: ADME, organism-based; design: time < 24 hr, dose 40 mg/kg, route oral; settings: plasma
Outline: (§4)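 Male specific-pathogen-free Sprague-Dawley rats (200-300 g), three per group; single gastric intubation of vitamin E TPGS-polyethylene glycol 400 solution at 2 ml/kg. Plasma taken from orbital plexus at 0.5, 1, 2, 4, 8, 24 and 31 h; LC-MS/MS (LLOQ 1 ng/ml); noncompartmental analysis; rats fed and watered ad libitum.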

[18] = AUC (0 to infinity) in Sprague-Dawley rat at 40 mg/kg, po; type: ADME, organism-based; design: dose 40 mg/kg, route oral; settings: plasma, read-out: AUBC; outline: as §4
[19] = Absolute bioavailability in Sprague-Dawley rat at 40 mg/kg, po; type: ADME, organism-based; settings: in vivo
Outline: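 Male SPF Sprague-Dawley rats (200–300 g, n = 3/group). Oral gavage at 40 mg/kg in vitamin E TPGS–PEG 400 solution (2 ml/kg); i.v. reference was a 4 mg/kg tail-vein slow bolus in 20% hydroxypropyl-β-cyclodextrin, pH 8.0. Plasma sampled up to 31 h and assayed by LC-MS/MS (LLOQ 1 ng/ml). Noncompartmental analysis; Fabs = dose-normalized mean AUC0-∞ p.o./i.v.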

[20] = Total plasma clearance in Sprague-Dawley rat at 4 mg/kg, iv; type: ADME, organism-based; design: dose 4 mg/kg, route intravenous; outline: as §2
[21] = Apparent volume of distribution at steady-state in Sprague-Dawley rat at 4 mg/kg, iv; type: ADME, organism-based; design: dose 4 mg/kg, route intravenous; settings: in vivo; outline: as §2
[22] = Half life (8 to 24 hrs) in Sprague-Dawley rat plasma at 4 mg/kg, iv; type: ADME, organism-based; design: dose 4 mg/kg, route intravenous; outline: as §2
[23] = AUC (0 to 24 hrs) in Sprague-Dawley rat at 4 mg/kg, iv; type: ADME, organism-based; design: time < 24 hr, dose 4 mg/kg, route intravenous; settings: plasma
Outline: (§5)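 Male specific-pathogen-free Sprague-Dawley rats (200-300 g), n = 3; single slow tail-vein bolus of 20% 2-hydroxypropyl-β-cyclodextrin formulation (pH 8.0) at 2 ml/kg. Plasma sampled from orbital plexus at 7 min, 20 min, 1, 3, 8, 24 and 31 h; LC-MS/MS (LLOQ 1 ng/ml); noncompartmental analysis of individual plasma profiles.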

[24] = AUC (0 to infinity) in Sprague-Dawley rat at 4 mg/kg, iv; type: ADME, organism-based; design: time infinity, dose 4 mg/kg, route intravenous; settings: plasma; outline: as §5
[25] = Ratio of AUC (0 to 31 hrs) in Sprague-Dawley rat small intestine to AUC (0 to 31 hrs) in Sprague-Dawley rat plasma at 40 mg/kg, po administered as single dose; type: ADME, organism-based; design: dose 40 mg/kg, route oral; settings: read-out: Ratio AUC
Outline: (§6)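 Male specific-pathogen-free Sprague-Dawley rats (200–300 g), three per group, single gastric intubation at 2 ml/kg of a vitamin E TPGS–PEG 400 solution; food and water ad libitum. Plasma sampled 30 min to 31 h; tissues dissected from oral groups. LC-MS/MS (LLOQ 1 ng/ml plasma, 5 ng/g tissue); noncompartmental analysis; ratios from mean of three rats.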

[26] = Ratio of AUC (0 to 31 hrs) in Sprague-Dawley rat large intestine to AUC (0 to 31 hrs) in Sprague-Dawley rat plasma at 40 mg/kg, po administered as single dose; type: ADME, organism-based; design: dose 40 mg/kg, route oral; settings: read-out: Ratio AUC; outline: as §6
[27] = Ratio of AUC (0 to 31 hrs) in Sprague-Dawley rat liver to AUC (0 to 31 hrs) in Sprague-Dawley rat plasma at 40 mg/kg, po administered as single dose; type: ADME, organism-based; design: dose 40 mg/kg, route oral; settings: read-out: Ratio AUC; outline: as §6
[28] = Ratio of AUC (0 to 31 hrs) in Sprague-Dawley rat kidney to AUC (0 to 31 hrs) in Sprague-Dawley rat plasma at 40 mg/kg, po administered as single dose; type: ADME, organism-based; design: dose 40 mg/kg, route oral; outline: as §6
[29] = Ratio of AUC (0 to 31 hrs) in Sprague-Dawley rat adrenal gland to AUC (0 to 31 hrs) in Sprague-Dawley rat plasma at 40 mg/kg, po administered as single dose; type: ADME, organism-based; design: dose 40 mg/kg, route oral; outline: as §6

SMILES: COc1ccc2c(O[C@@H]3C[C@H]4C(=O)N[C@]5(C(=O)NS(=O)(=O)C6CC6)C[C@H]5/C=C\CCCCN(C)C(=O)[C@@H]4C3)cc(-c3nc(C(C)C)cs3)nc2c1C [SIMEPREVIR]
- Activity [1]: inactive
- Activity [2]: inactive
- Activity [3]: inactive
- Activity [4]: inactive
- Activity [5]: inactive
- Activity [6]: inactive
- Activity [7]: inactive
- Activity [8]: Active
- EC50 [9]: 11.4 nM
- EC50 [10]: 14.1 nM
- EC50 [11]: 14.6 nM
- EC50 [12]: 11.2 nM
- Cp [13]: 3560 ng/mL
- Cmax [14]: 1430 ng/mL
- Tmax [15]: 2 h
- half-life [16]: 2.6 h
- AUC(0-t) at 24 h [17]: 7740 ng·h/mL
- AUC [18]: 7750 ng·h/mL
- bioavailability [19]: 44%
- clearance [20]: 38.3 mL/min/kg
- Vd [21]: 5.3 L/kg
- half-life [22]: 4 h
- AUC(0-t) at 24 h [23]: 1740 ng·h/mL
- AUC(0-inf) [24]: 1750 ng·h/mL
- Kp [25]: 128
- Kp [26]: 29
- Kp [27]: 39
- Kp [28]: 0.5
- Kp [29]: 0.5
